Calls of active or inactive are those of the source. The rule behind the calls is not given here.
Columns and labels:
DU-145 = test: Antiproliferative activity against human DU145 cells after 3 days by MTT assay; assay type: functional, cell-based; conditions: DU-145, 72 h
Summary of the method: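 DU145 cells kept in RPMI-1640 with 10% FBS, 37 °C, 5% CO2. Seeded at 7,000 cells/well and left 24 h. Serial dilutions of compound or DMSO added, then 3 d incubation. MTT (5 mg/mL) added for 4 h, formazan dissolved in DMSO, absorbance read at 492 nm. Triplicate or more; IC50 reported as mean.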

[1] = target: T1, Androgen receptor (Homo sapiens) (UniProt P10275); conditions: at 10 µM
T1 sequence (whole entry): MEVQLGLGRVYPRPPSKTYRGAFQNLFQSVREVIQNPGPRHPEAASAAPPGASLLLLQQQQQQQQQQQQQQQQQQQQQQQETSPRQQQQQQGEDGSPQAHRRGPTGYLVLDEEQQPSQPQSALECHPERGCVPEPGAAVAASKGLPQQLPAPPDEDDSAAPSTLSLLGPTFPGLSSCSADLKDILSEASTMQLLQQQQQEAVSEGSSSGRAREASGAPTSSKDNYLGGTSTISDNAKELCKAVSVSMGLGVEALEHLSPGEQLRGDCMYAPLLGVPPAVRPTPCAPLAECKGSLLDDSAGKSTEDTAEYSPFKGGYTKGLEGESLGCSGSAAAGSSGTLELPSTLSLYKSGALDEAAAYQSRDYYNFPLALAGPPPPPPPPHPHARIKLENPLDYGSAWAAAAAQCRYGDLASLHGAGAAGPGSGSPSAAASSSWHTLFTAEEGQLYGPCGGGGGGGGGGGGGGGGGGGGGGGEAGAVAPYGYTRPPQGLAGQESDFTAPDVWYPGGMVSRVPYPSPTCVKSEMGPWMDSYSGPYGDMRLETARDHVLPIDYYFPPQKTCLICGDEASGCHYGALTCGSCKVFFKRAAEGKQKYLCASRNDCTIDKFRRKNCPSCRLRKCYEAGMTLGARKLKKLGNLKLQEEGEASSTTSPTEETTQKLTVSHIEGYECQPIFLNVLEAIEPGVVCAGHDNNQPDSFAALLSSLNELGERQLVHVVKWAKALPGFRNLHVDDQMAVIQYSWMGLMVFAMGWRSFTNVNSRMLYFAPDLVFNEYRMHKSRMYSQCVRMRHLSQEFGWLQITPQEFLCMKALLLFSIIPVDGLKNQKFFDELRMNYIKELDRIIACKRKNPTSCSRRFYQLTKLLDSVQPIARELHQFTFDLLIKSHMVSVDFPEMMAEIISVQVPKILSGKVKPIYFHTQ

LNCaP = test: Antiproliferative activity against human LNCAP cells after 3 days by MTT assay; assay type: functional, cell-based; conditions: 72 h
Summary of the method: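 LNCaP cells kept in RPMI-1640 with 10% FBS, 37 °C, 5% CO2. Seeded at 10,000 cells/well and left 24 h. Serial dilutions of compound or DMSO added, then 3 d incubation. MTT (5 mg/mL) added for 4 h, crystals dissolved in DMSO, absorbance read at 492 nm. Triplicate or more; IC50 reported as mean.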

[2] = Elimination half life in rat administered via gavage by HPLC-MS/MS method; assay type: ADME, organism-based; conditions: in vivo, po, read-out: beta t1/2 (converted)
Summary of the method: (§1)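 Rats 180–220 g, n = 3 per group; compound dissolved in water, single gavage dose of 5.0 mg/kg. Plasma quantified by HPLC-MS/MS. Parameters derived from mean plasma concentration by noncompartmental analysis.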

[3] = Tmax in rat administered via gavage by HPLC-MS/MS method; assay type: ADME, organism-based; conditions: in vivo, po; summary of the method: as §1
[4] = Cmax in rat administered via gavage by HPLC-MS/MS method; assay type: ADME, organism-based; conditions: in vivo, po; summary of the method: as §1
[5] = Clearance in rat administered via gavage by HPLC-MS/MS method; assay type: ADME, organism-based; conditions: in vivo, po; summary of the method: as §1
[6] = AUC (0 to t) in rat administered via gavage by HPLC-MS/MS method; assay type: ADME, organism-based; conditions: in vivo, po; summary of the method: as §1
Androgen receptor = target: T2, Androgen receptor (Homo sapiens, UniProt P10275); assay type: cell-based
T2 sequence (P10275 whole entry): T1 sequence (whole entry)

[7] = target: T1, Androgen receptor (Homo sapiens); conditions: at 10 µM; remark: listed apart in the source

| Structure (SMILES) | IC50 (DU-145) | inhibition [1] | IC50 (LNCaP) | half-life [2] | Tmax [3] | Cmax [4] | CL/F [5] | AUC(0-t) [6] | IC50 (Androgen receptor) | inhibition [7] |
| --- | --- | --- | --- | --- | --- | --- | --- | --- | --- | --- |
| CCOc1ccc2c(c1)CN1C(=S)N(c3ccc(C#N)c(C(F)(F)F)c3)C(=O)C1C2 (stereo unspecified) | 40.9 µM | 47.1% | 22.6 µM |  |  |  |  |  |  |  |
| COc1c(Br)cc2c(c1Br)CN1C(=S)N(c3ccc(C#N)c(C(F)(F)F)c3)C(=O)C1C2 (stereo unspecified) | 33.8 µM | 4.6% | 19.1 µM |  |  |  |  |  |  |  |
| N#Cc1ccc(N2C(=O)C3Cc4ccccc4CN3C2=S)cc1C(F)(F)F (stereo unspecified) | > 200 µM | 89% | 31.1 µM | 5.13 h | 2 h | 0.387 µg/mL | 1.23 L/h/kg | 3.87 µg·h/mL |  |  |
| N#Cc1ccc(N2C(=O)C3Cc4ccc(O)cc4CN3C2=S)cc1C(F)(F)F (stereo unspecified) | > 200 µM | 85.7% | 50.7 µM |  |  |  |  |  |  |  |
| CNC(=O)c1cc2c(cc1F)CC1C(=O)N(c3ccc(C#N)c(C(F)(F)F)c3)C(=S)N1C2 (stereo unspecified) | > 200 µM | 47.1% | 28.1 µM |  |  |  |  |  |  |  |
| CNC(=O)c1ccc(N2C(=S)N(c3ccc(C#N)c(C(F)(F)F)c3)C(=O)C2(C)C)cc1F [ENZALUTAMIDE] | 46.1 µM |  | 12.5 µM |  |  |  |  |  |  |  |
| N#Cc1ccc(N2C(=O)C3Cc4ccccc4N3C2=S)cc1C(F)(F)F (stereo unspecified) |  |  | 15.3 µM | 10.4 h | 2 h | 0.452 µg/mL | 1.59 L/h/kg | 2.86 µg·h/mL | 18.7 µM |  |
| CS(=O)(=O)Nc1ccc2c(c1)CN1C(=S)N(c3ccc(C#N)c(C(F)(F)F)c3)C(=O)C1C2 (stereo unspecified) | > 200 µM | 13.6% | 31.1 µM |  |  |  |  |  |  |  |
| CCCOc1ccc2c(c1)CN1C(=S)N(c3ccc(C#N)c(C(F)(F)F)c3)C(=O)C1C2 (stereo unspecified) | 62.3 µM | 54% | 11.6 µM |  |  |  |  |  |  |  |
| COc1ccc2c(c1)CN1C(=S)N(c3ccc(C#N)c(C(F)(F)F)c3)C(=O)C1C2 (stereo unspecified) | 60.4 µM | inactive | 100 µM |  |  |  |  |  |  |  |
| N#Cc1ccc(N2C(=O)C3Cc4cc(Br)c(O)c(Br)c4CN3C2=S)cc1C(F)(F)F (stereo unspecified) | 11.4 µM | 6.1% | 11.1 µM |  |  |  |  |  |  |  |
| N#Cc1ccc(N2C(=O)C3Cc4ccccc4CN3C2=S)cc1F (stereo unspecified) | 37.1 µM | inactive | 70.3 µM |  |  |  |  |  |  |  |
| CC(=O)Nc1ccc2c(c1)CN1C(=S)N(c3ccc(C#N)c(C(F)(F)F)c3)C(=O)C1C2 (stereo unspecified) | > 200 µM | 25% | 83.8 µM |  |  |  |  |  |  |  |
| N#Cc1ccc(N2C(=O)C3Cc4cc(N)ccc4CN3C2=S)cc1C(F)(F)F (stereo unspecified) | > 200 µM | 14.2% | 73 µM |  |  |  |  |  |  |  |
| CNC(=O)c1cc2c(cc1F)CC1C(=O)N(c3ccc(C#N)c(F)c3)C(=S)N1C2 (stereo unspecified) | 85.4 µM | 26.7% | 116 µM |  |  |  |  |  |  |  |
| CCOC(=O)CCCOc1c(Br)cc2c(c1Br)CN1C(=S)N(c3ccc(C#N)c(C(F)(F)F)c3)C(=O)C1C2 (stereo unspecified) | 21.9 µM | inactive | 6.3 µM |  |  |  |  |  |  |  |

| Structure (SMILES) | IC50 (DU-145) | inhibition [1] | IC50 (LNCaP) | half-life [2] | Tmax [3] | Cmax [4] | CL/F [5] | AUC(0-t) [6] | IC50 (Androgen receptor) | inhibition [7] |
| --- | --- | --- | --- | --- | --- | --- | --- | --- | --- | --- |
| CCOC(=O)CCCOc1ccc2c(c1)CN1C(=S)N(c3ccc(C#N)c(C(F)(F)F)c3)C(=O)C1C2 (stereo unspecified) | 15.4 µM | 43.9% | 18.8 µM |  |  |  |  |  |  |  |
| N#Cc1ccc(N2C(=O)C3Cc4cc(Cl)c(O)c(Cl)c4CN3C2=S)cc1C(F)(F)F (stereo unspecified) | 17.1 µM | 36% | 14 µM |  |  |  |  |  |  |  |
| CC(C)Oc1ccc2c(c1)CN1C(=S)N(c3ccc(C#N)c(C(F)(F)F)c3)C(=O)C1C2 (stereo unspecified) | 91.6 µM | 45.4% | 8.6 µM |  |  |  |  |  |  |  |
| CC(C)COc1ccc2c(c1)CN1C(=S)N(c3ccc(C#N)c(C(F)(F)F)c3)C(=O)C1C2 (stereo unspecified) | 52.6 µM | 61.5% | 10.6 µM |  |  |  |  |  |  |  |
| N#Cc1ccc(N2C(=O)C3Cc4cc(I)c(O)c(I)c4CN3C2=S)cc1C(F)(F)F (stereo unspecified) | 22.1 µM | 27.3% | 16.3 µM |  |  |  |  |  |  |  |
| CCCC(=O)Nc1ccc2c(c1)CN1C(=S)N(c3ccc(C#N)c(C(F)(F)F)c3)C(=O)C1C2 (stereo unspecified) | > 200 µM | 45.5% | 10.8 µM |  |  |  |  |  |  |  |
| CCOC(=O)Nc1ccc2c(c1)CN1C(=S)N(c3ccc(C#N)c(C(F)(F)F)c3)C(=O)C1C2 (stereo unspecified) | 90.1 µM | 45.4% | 6.3 µM | 34.4 h | 2 h | 0.641 µg/mL | 0.57 L/h/kg | 7.03 µg·h/mL |  |  |
| CCCCS(=O)(=O)Nc1ccc2c(c1)CN1C(=S)N(c3ccc(C#N)c(C(F)(F)F)c3)C(=O)C1C2 (stereo unspecified) | > 200 µM | 29.5% | 3.12 µM |  |  |  |  |  |  |  |
| CCOC(=O)Nc1cc2c(cc1F)CC1C(=O)N(c3ccc(C#N)c(C(F)(F)F)c3)C(=S)N1C2 (stereo unspecified) | > 200 µM | 85.1% | 13.4 µM | 24.7 h | 4 h | 2.29 µg/mL | 0.146 L/h/kg | 30 µg·h/mL | 7.39 µM | Active |
| N#Cc1ccc(N2C(=O)C3Cc4ccc(N)cc4CN3C2=S)cc1C(F)(F)F (stereo unspecified) | 89.7 µM | 37.8% | 18.9 µM |  |  |  |  |  |  |  |
| CC(C)(C)C(=O)Nc1ccc2c(c1)CN1C(=S)N(c3ccc(C#N)c(C(F)(F)F)c3)C(=O)C1C2 (stereo unspecified) | 83.2 µM | inactive | 21.2 µM |  |  |  |  |  |  |  |
| CCC(=O)Nc1ccc2c(c1)CN1C(=S)N(c3ccc(C#N)c(C(F)(F)F)c3)C(=O)C1C2 (stereo unspecified) | > 200 µM | 4.5% | 19.5 µM |  |  |  |  |  |  |  |
| N#Cc1ccc(N2C(=O)C3Cc4ccc(OC5CCCCC5)cc4CN3C2=S)cc1C(F)(F)F (stereo unspecified) | 98.1 µM | 61.6% | 8.5 µM |  |  |  |  |  |  |  |
| N#Cc1ccc(N2C(=O)C3Cc4cc([N+](=O)[O-])ccc4CN3C2=S)cc1C(F)(F)F (stereo unspecified) | > 200 µM | inactive | 56.4 µM |  |  |  |  |  |  |  |
| CC12Cc3ccccc3CN1C(=S)N(c1ccc(C#N)c(C(F)(F)F)c1)C2=O (stereo unspecified) | > 200 µM | 26.2% | 65.3 µM |  |  |  |  |  |  |  |
| N#Cc1ccc(N2C(=O)C3Cc4ccc([N+](=O)[O-])cc4CN3C2=S)cc1C(F)(F)F (stereo unspecified) | > 200 µM | 59.8% | 43 µM |  |  |  |  |  |  |  |

Reference: ChEMBL document CHEMBL4138152, “Exploring the tetrahydroisoquinoline thiohydantoin scaffold blockade the androgen receptor as potent anti-prostate cancer agents” (Eur J Med Chem, 2018)
